Results as given in ChEMBL document CHEMBL4196105, “Discovery of β-Arrestin Biased Ligands of 5-HT7R” (J Med Chem, 2018).

Columns and labels:
[1] = target: 5-hydroxytryptamine receptor 4 (Homo sapiens, UniProt Q13639); assay: Displacement of [3H]LSD from human 5-HT4 receptor expressed in HEK cell membranes after 1.5 hrs by microbeta scintillation counting method
In short: (§1)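 Radioligand binding performed by the NIMH Psychoactive Drug Screening Program. Crude membranes from cells expressing recombinant receptor, with [3H]LSD, in 50 mM Tris-HCl, 10 mM MgCl2, 1 mM EDTA, pH 7.4. Eleven test concentrations. Incubated 1.5 h at room temperature, protected from light. Filtered onto PEI-soaked GF/B filters, then scintillation counting. IC50 converted to Ki; at least three experiments in triplicate.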

[2] = target: 5-hydroxytryptamine receptor 1E (Homo sapiens, UniProt P28566); assay: Displacement of [3H]LSD from human 5-HT1E receptor expressed in HEK cell membranes after 1.5 hrs by microbeta scintillation counting method; in short: as §1
5-hydroxytryptamine receptor 1E, sequence (P28566 whole entry): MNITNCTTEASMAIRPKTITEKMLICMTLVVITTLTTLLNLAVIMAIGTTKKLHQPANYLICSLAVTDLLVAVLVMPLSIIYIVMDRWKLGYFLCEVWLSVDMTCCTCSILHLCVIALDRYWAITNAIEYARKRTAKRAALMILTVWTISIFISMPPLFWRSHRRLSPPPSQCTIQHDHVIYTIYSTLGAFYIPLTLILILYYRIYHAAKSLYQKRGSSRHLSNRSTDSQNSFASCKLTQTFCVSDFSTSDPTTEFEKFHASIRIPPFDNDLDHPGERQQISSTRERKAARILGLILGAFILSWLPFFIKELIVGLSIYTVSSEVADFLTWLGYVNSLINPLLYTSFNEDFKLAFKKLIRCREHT

[3] = target: T1, 5-hydroxytryptamine receptor 3A (Homo sapiens, UniProt P46098); assay: Displacement of [3H]LSD from human 5-HT3 receptor expressed in HEK cell membranes after 1.5 hrs by microbeta scintillation counting method; in short: as §1
T1 sequence (P46098 whole entry): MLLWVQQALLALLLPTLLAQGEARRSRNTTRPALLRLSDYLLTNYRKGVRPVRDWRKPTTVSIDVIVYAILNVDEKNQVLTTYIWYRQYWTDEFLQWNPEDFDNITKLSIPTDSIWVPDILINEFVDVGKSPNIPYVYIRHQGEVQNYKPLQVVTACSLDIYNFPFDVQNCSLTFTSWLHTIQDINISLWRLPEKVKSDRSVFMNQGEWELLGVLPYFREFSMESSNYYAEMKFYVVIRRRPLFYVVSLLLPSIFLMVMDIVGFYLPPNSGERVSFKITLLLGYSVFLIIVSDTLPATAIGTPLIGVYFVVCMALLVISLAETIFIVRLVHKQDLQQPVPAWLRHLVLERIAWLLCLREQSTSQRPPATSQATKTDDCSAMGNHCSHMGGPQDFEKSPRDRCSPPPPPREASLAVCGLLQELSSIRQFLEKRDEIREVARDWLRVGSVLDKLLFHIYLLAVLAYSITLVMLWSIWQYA

[4] = target: T2, 5-hydroxytryptamine receptor 1A (Homo sapiens, UniProt P08908); assay: Displacement of [3H]LSD from human 5-HT1A receptor expressed in HEK cell membranes after 1.5 hrs by microbeta scintillation counting method; in short: as §1
T2 sequence (P08908 whole entry): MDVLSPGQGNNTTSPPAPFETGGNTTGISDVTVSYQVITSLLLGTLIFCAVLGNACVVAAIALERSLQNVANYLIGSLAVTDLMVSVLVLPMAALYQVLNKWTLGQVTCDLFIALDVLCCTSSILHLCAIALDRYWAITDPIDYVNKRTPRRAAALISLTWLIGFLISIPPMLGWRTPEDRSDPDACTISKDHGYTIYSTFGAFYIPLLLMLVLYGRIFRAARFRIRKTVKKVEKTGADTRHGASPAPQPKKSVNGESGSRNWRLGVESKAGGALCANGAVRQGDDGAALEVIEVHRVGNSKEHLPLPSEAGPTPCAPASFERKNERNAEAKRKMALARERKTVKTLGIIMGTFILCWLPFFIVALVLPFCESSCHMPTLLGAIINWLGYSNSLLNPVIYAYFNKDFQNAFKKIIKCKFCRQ

[5] = Oral bioavailability in ICR mouse at 50 mg/kg by LC-MS/MS analysis; assay type: ADME, organism-based; details: in vivo
In short: (§2)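 Male ICR mice, 7~8 weeks, 30 ± 5 g; single dose 5 mg/kg IV (n = 5) or 50 mg/kg oral (n = 4). Plasma protein-precipitated with acetonitrile containing internal standard, then LC-MS/MS. Non-compartmental analysis; AUClast by trapezoidal rule. Mean ± SD.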

CYP1A2 = target: T3, CYP1A2 (Homo sapiens, UniProt P05177); assay: Inhibition of CYP1A2 in human liver microsomes assessed as remaining activity at 10 uM using phenacetin as substrate preincubated for 5 mins followed by addition of NADPH generating system measured after 15 mins by LC-MS analysis; assay type: ADME; details: probe phenacetin, read-out: Activity
T3 sequence (P05177 whole entry): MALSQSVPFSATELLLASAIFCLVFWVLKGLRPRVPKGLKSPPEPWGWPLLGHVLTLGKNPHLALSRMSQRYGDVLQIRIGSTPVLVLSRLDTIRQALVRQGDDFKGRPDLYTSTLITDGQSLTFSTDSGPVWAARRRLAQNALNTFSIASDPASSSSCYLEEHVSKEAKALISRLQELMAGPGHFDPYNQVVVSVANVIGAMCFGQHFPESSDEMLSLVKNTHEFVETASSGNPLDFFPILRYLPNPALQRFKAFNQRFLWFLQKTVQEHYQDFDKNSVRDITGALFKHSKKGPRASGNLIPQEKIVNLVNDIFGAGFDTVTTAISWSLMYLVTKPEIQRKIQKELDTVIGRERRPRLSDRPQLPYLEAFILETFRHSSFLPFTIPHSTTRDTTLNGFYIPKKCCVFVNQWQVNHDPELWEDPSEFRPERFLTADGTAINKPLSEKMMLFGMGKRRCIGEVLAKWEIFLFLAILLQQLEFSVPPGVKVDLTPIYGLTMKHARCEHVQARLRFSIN
In short: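 Human liver microsomes 0.25 mg/ml in 0.1 M phosphate, pH 7.4, with a probe cocktail: phenacetin 50 μM, diclofenac 10 μM, S-mephenytoin 100 μM, dextromethorphan 5 μM, midazolam 2.5 μM. Test compound at 10 μM versus 0 μM control. 5 min at 37 °C, then NADPH-generating system for 15 min. Acetonitrile quench; metabolites measured by LC/MS as % remaining activity.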

Mus musculus [6] = assay: Toxicity in ICR mouse assessed as mortality at 5 mg/kg, iv; assay type: organism-based; details: in vivo
In short: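 Observed in male ICR mice (7~8 weeks, 30 ± 5 g; n = 5) during a pharmacokinetic study after a single intravenous dose. Mice were held at 23 ± 3° and about 55% ± 10% humidity with standard feed and tap water. Blood was drawn via carotid artery from 0.08 to 8 h after dosing.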

[7] = Apparent volume of distribution at steady state in ICR mouse at 5 mg/kg, iv by LC-MS/MS analysis; assay type: ADME, organism-based; details: in vivo, read-out: Vdss; in short: as §2
Mus musculus [8] = assay: Sleep promoting activity in C57B1/6J mouse assessed as decrease in total rapid eye movement sleep time at 30 mg/kg, ip measured over 4 hrs by electroencephalogram method; assay type: functional; parameters: scale not given: the % may be the effect or the level left
In short: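 Adult male C57Bl/6J mice, 10 weeks old, with parietal EEG screw electrodes implanted under ketamine. EEG and EMG recorded for 8 h from 9 AM, starting one day before dosing as baseline. On test day, 30 mg/kg i.p. at the start of the light phase, with EEG/EMG recorded for 8 h and scored in 2-h bins. n = 6-9 per group; mean ± SEM versus vehicle.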

[9] = Terminal half-life in ICR mouse at 5 mg/kg, iv by LC-MS/MS analysis; assay type: ADME, organism-based; details: in vivo, read-out: beta t1/2 (converted); in short: as §2
[10] = Cmax in ICR mouse at 5 mg/kg, iv by LC-MS/MS analysis; assay type: ADME, organism-based; parameters: dose 5 mg/kg, route intravenous; details: in vivo; in short: as §2
[11] = Terminal half-life in ICR mouse at 50 mg/kg, po by LC-MS/MS analysis; assay type: ADME, organism-based; details: in vivo, read-out: beta t1/2 (converted); in short: as §2
[12] = Cmax in ICR mouse at 50 mg/kg, po by LC-MS/MS analysis; assay type: ADME, organism-based; parameters: dose 50 mg/kg, route oral; details: in vivo; in short: as §2

5-hydroxytryptamine receptor 4, sequence (Q13639 whole entry): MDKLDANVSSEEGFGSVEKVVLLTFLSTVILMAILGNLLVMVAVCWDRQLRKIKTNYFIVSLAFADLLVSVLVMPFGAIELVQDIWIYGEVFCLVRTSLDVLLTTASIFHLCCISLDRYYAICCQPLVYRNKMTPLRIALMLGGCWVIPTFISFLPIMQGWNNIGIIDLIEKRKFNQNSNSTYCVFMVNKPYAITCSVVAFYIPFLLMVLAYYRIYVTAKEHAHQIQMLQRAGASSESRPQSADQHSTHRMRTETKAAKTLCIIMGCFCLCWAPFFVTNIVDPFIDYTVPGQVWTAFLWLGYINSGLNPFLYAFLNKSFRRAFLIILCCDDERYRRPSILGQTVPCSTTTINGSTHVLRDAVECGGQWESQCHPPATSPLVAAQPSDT

Cc1ccc(-c2noc3c2CCNCC3)cc1
Ki [1]: > 10000 nM | Ki [2]: 1790 nM | Ki [3]: 420 nM | Ki [4]: > 10000 nM

Clc1ccc(-c2n[nH]c3c2CCNCC3)cc1
bioavailability [5]: 90.8% | activity at 0.25 h, 10 µM (CYP1A2): 86% | Ki [1]: > 10000 nM | Activity (Mus musculus [6]): Non-Toxic | Vd [7]: 2.47 L/kg | Activity (Mus musculus [8]): 69.4% | half-life [9]: 1.78 h | Cmax [10]: 2200 ng/mL | Ki [2]: 1370 nM | half-life [11]: 2.77 h | Ki [3]: > 10000 nM | Cmax [12]: 11800 ng/mL | Ki [4]: > 10000 nM

Fc1ccc(-c2n[nH]c3c2CCNCC3)cc1
Ki [1]: > 10000 nM | Ki [2]: 793 nM | Ki [3]: > 10000 nM | Ki [4]: 1870 nM
